From ChEMBL document CHEMBL1147646, “Novel benzofuran derivatives for PET imaging of beta-amyloid plaques in Alzheimer's disease brains” (J Med Chem, 2006)
Each block holds one molecule with its values, some of them ahead of it. The source made the active and inactive calls. The rule behind the calls is not given here.

Assays:
[1] = molecular target: T1, Amyloid-beta precursor protein (Homo sapiens, UniProt P05067); experiment: Displacement of [125I]IMPY from beta amyloid in human corpse AD brain
T1 sequence (P05067 whole entry): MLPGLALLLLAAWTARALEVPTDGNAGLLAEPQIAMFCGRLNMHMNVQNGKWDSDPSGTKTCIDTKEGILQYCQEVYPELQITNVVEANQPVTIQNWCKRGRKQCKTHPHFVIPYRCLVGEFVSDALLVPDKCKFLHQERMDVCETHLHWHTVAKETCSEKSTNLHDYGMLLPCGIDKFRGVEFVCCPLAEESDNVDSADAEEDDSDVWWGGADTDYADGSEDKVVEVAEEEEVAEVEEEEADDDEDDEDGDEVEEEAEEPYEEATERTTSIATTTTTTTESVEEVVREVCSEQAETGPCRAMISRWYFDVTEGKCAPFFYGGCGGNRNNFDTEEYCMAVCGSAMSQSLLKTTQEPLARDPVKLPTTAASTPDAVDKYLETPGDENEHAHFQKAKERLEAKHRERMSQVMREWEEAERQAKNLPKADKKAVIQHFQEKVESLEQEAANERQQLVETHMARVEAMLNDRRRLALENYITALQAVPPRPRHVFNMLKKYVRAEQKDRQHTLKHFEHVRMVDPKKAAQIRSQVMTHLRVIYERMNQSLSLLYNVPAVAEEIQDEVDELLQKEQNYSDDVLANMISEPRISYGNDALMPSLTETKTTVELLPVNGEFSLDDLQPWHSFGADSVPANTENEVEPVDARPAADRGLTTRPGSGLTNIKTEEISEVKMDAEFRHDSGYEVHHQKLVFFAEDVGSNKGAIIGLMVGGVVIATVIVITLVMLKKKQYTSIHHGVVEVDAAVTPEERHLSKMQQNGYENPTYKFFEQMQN

[2] = molecular target: Microtubule-associated protein tau (Homo sapiens) (UniProt P10636); experiment: Ability for neuropathological staining of neurofibrillary tangles in human corpse AD brain temporal cortex
Microtubule-associated protein tau (Homo sapiens), sequence (P10636 whole entry, looked up): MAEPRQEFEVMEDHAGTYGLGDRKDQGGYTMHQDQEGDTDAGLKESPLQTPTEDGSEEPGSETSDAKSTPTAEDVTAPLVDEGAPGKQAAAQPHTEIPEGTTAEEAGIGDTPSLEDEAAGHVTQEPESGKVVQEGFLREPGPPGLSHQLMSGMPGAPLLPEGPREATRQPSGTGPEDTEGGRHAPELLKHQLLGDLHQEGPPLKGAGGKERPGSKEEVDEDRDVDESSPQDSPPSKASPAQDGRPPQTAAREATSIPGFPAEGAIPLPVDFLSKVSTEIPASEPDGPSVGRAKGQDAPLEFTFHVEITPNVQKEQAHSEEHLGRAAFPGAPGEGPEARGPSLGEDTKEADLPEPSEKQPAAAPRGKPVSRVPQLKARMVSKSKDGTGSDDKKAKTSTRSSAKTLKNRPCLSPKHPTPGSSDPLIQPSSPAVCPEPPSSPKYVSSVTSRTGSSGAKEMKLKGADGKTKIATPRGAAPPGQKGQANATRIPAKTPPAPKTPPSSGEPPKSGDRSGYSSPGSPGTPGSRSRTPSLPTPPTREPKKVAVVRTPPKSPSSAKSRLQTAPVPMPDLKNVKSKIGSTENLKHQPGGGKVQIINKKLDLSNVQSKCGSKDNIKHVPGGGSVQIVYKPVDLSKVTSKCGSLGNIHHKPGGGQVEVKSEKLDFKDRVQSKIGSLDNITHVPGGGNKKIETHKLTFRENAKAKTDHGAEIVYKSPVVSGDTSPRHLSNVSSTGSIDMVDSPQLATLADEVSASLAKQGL

[3] = molecular target: T1, Amyloid-beta precursor protein; experiment: Ability for neuropathological staining of amyloid plaque in human corpse AD brain temporal cortex; assay type: functional, tissue-based
Method in brief: (§1)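 Postmortem temporal cortex from two AD cases, 5 µm paraffin serial sections deparaffinized in xylene/ethanol, washed in water then PBS, immersed in compound solution at various concentrations (50% ethanol in PBS above 0.5 mM), PBS wash 15 min, mounted; viewed by fluorescence microscopy (G-filter); serial sections immunostained for Aβ and tau with DAB.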

[4] = molecular target: T1, Amyloid-beta precursor protein; experiment: Labelling of accumulated amyloid plaque in Tg2576 transgenic mouse brain cerebral cortex expressing human APP after 30 mins; assay type: functional, tissue-based; conditions: tested as the 11C-labelled form
[5] = molecular target: T1, Amyloid-beta precursor protein; experiment: Ability for neuropathological staining of cerebrovascular amyloid plaque in human corpse AD brain; assay type: functional; method in brief: as §1
[6] = molecular target: T1, Amyloid-beta precursor protein; experiment: Labelling of accumulated amyloid plaque in Tg2576 transgenic mouse brain hippocampus expressing human APP after 30 mins; assay type: functional, tissue-based; conditions: tested as the 11C-labelled form
[7] = Partition coefficient, log P at pH 7.4; assay type: physicochemical; conditions: octanol/water
Mus musculus [8] = organism: Mus musculus; experiment: %Compound removed from ddY mouse brain after 30 mins; assay type: ADME, organism-based; conditions: in vivo, 0.5 h
Mus musculus [9] = experiment: Ratio for drug uptake in iv dosed ddY mouse brain after 2 mins to after 30 mins; assay type: ADME, organism-based; conditions: in vivo

Structure (SMILES): Nc1ccc(-c2cc3cc(O)ccc3o2)cc1
Ki [1]: 11.5 nM

Structure (SMILES): [11CH3]Nc1ccc(-c2cc3cc(O)ccc3o2)cc1
logD [7]: 2.36
washout (Mus musculus [8]): 90%
Ratio (Mus musculus [9]): 0.07

Structure (SMILES): COc1ccc2oc(-c3ccc(N(C)C)cc3)cc2c1
Ki [1]: 12 nM

Further molecules by falling Ki [1], results first:

Ki [1]: 2.8 nM
Structure (SMILES): CN(C)c1ccc(-c2cc3cc(O)ccc3o2)cc1

Ki [1]: 2.3 nM
Structure (SMILES): COc1ccc2oc(-c3ccc(N)cc3)cc2c1

Ki [1]: 1.3 nM
Structure (SMILES): CNc1ccc(-c2cc3cc(OC)ccc3o2)cc1

Activity [2]: Active
Ki [1]: 0.7 nM
Activity [3]: Active
Activity [4]: Active
Activity [5]: Active
Activity [6]: Active
Structure (SMILES): CNc1ccc(-c2cc3cc(O)ccc3o2)cc1
